In brackets after ≈: the same amount, converted by molar mass.
Experiments:
[1] = tested on: V79; assay: Antiproliferative activity against chinese hamster wild-type V79 NTR-ve cells after 18 hrs; assay type: functional, cell-based; details: Cricetulus griseus, V79, 18 h
[2] = tested on: V79; assay: Antiproliferative activity against chinese hamster V79 NTRpuro cells after 18 hrs; assay type: functional, cell-based; details: Cricetulus griseus, V79, 18 h
[3] = tested on: V79; assay: Selectivity ratio of IC50 for V79 NTR-ve cells to IC50 for V79 NTRpuro cells; assay type: functional, Cricetulus griseus
[4] = tested on: EMT6; assay: Antiproliferative activity against mouse wild type EMT6 NTR-ve cells after 18 hrs; assay type: functional, cell-based; details: EMT6, 18 h
[5] = tested on: EMT6; assay: Antiproliferative activity against mouse EMT6 NTRpuro cells after 18 hrs; assay type: functional, cell-based; details: EMT6, 18 h
[6] = tested on: EMT6; assay: Selectivity ratio of IC50 for EMT6 NTR-ve cells to IC50 forEMT6 NTRpuro cells; assay type: functional, Mus musculus
[7] = tested on: WiDr; assay: Antiproliferative activity against human wild type WiDr NTR-ve cells after 18 hrs; assay type: functional, cell-based
[8] = tested on: WiDr; assay: Antiproliferative activity against human WiDr NTRneo cells after 18 hrs; assay type: functional, cell-based
[9] = tested on: WiDr; assay: Selectivity ratio of IC50 for WiDr NTR-ve cells to IC50 for WiDr NTRneo cells; assay type: functional, Homo sapiens
[10] = Antiproliferative activity against human wild type Skov3 NTR-ve cells after 18 hrs; assay type: functional, cell-based
[11] = Antiproliferative activity against human Skov3 NTRneo cells after 18 hrs; assay type: functional, cell-based; details: SK-OV-3, 18 h
[12] = Selectivity ratio of IC50 for Skov3 NTR-ve cells to IC50 for Skov3 NTRneo cells; assay type: functional, Homo sapiens
[13] = Stability in alpha MEM at 37 degC after 24 hrs; assay type: physicochemical; details: read-out: Stability
Outline: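 Percent parent compound remaining, by HPLC, after holding in α-MEM with 5% fetal calf serum at 37 °C for 24 h.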

[14] = Solubility in alpha MEM; assay type: physicochemical
Outline: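 Solubility (mM) in α-MEM with 5% fetal calf serum at ambient temperature, measured by HPLC.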

Row | Compound | IC50 [1] [µM] | IC50 [2] [µM] | Ratio IC50 [3] | IC50 [4] [µM] | IC50 [5] [µM] | Ratio IC50 [6] | IC50 [7] [µM] | IC50 [8] [µM] | Ratio IC50 [9] | IC50 [10] [µM] | IC50 [11] [µM] | Ratio IC50 [12] | remaining at 24 h [13] [%] | solubility [14] [µM]
1 | CN(C)CCNC(=O)c1cc(N(CCCl)CCCl)c([N+](=O)[O-])cc1[N+](=O)[O-] | 89 | 81 | 1.1 | 62 | 35 | 1.8 | 62 | 66 | 0.9 | 246 | 44 | 6 | 103 | 
2 | CC(O)CNC(=O)c1cc(N(CCCl)CCCl)c([N+](=O)[O-])cc1[N+](=O)[O-] (stereo not drawn) | 438 | 21 | 21 | 593 | 2.6 | 233 | 586 | 19 | 30 | 705 | 9.5 | 75 | 107 | 1200 (≈ 491 µg/mL)
3 | O=C(NCCCn1ccnc1)c1cc(N(CCCl)CCCl)c([N+](=O)[O-])cc1[N+](=O)[O-] | 174 | 32 | 7.4 | 187 | 45 | 41 | 106 | 37 | 2.9 | 474 | 18 | 26 | 70 | 19000 (≈ 8730 µg/mL)
4 | O=C(NC(CO)(CO)CO)c1cc(N(CCCl)CCCl)c([N+](=O)[O-])cc1[N+](=O)[O-] | 1050 | 13 | 91 | 693 | 0.45 | 1530 | 700 | 9.8 | 61 | 970 | 4.2 | 205 | 97 | 1800 (≈ 819 µg/mL)
5 | O=C(O)CCNC(=O)c1cc(N(CCBr)CCBr)c([N+](=O)[O-])cc1[N+](=O)[O-] | 54 | 13 | 45 | 40 | 2.4 | 17 | 40 | 7.6 | 4.8 | 67 | 7.6 | 12 |  | 8400 (≈ 4300 µg/mL)
6 | O=C(NCCCN1CCOCC1)c1cc(N(CCCl)CCCl)c([N+](=O)[O-])cc1[N+](=O)[O-] | 348 | 105 | 3.4 | 199 | 24 | 8 | 163 | 90 | 1.9 | 692 | 55 | 14 | 96 | 22000 (≈ 10500 µg/mL)
7 | O=C(NCCCN1CCOCC1)c1cc(N(CCBr)CCBr)c([N+](=O)[O-])cc1[N+](=O)[O-] | 148 | 16 | 9.2 | 56 | 16 | 3.6 | 134 | 57 | 2.4 | 272 | 34 | 7.3 | 74 | 860 (≈ 488 µg/mL)
8 | CS(=O)(=O)c1cc([N+](=O)[O-])c(N(CCCl)CCCl)cc1C(=O)NCC(O)CO (stereo not drawn) | 843 | 427 | 2.3 | 1200 | 189 | 6.4 | 1980 | 994 | 2 | 2320 | 745 | 3.3 | 106 | 16000 (≈ 7330 µg/mL)
9 | O=C(NO)c1cc(N(CCBr)CCBr)c([N+](=O)[O-])cc1[N+](=O)[O-] | 34 | 0.2 | 180 | 33 | 0.07 | 500 | 45 | 0.39 | 92 | 59 | 0.31 | 180 | 69 | 1200 (≈ 547 µg/mL)
10 | CS(=O)(=O)OCCN(CCBr)c1cc(C(=O)NO)c([N+](=O)[O-])cc1[N+](=O)[O-] | 97 | 0.9 | 112 | 63 | 0.41 | 156 | 113 | 1.16 | 100 | 146 | 1.44 | 115 | 48 | 1500 (≈ 707 µg/mL)
